One series relates to HCT-116^G13D. Put plainly: SRB assay. The format is cell-based. The settings on record: Homo sapiens, 48 h. In short, it runs like this: (§1)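 Sulforhodamine B assay. Cells were plated at 5000–10,000/well according to doubling time, then after 24 h exposed to a 7-point, 2-fold dilution series for 48 h at 37 °C, with paclitaxel as positive control. Cells were TCA-fixed 1 h at 4 °C and stained with 0.4% SRB, with unbound dye removed by 1% acetic acid. Bound dye was dissolved in 10 mM Tris pH 10.4 and read at 540 nm. IC50 was obtained by curve fitting; quadruplicates.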
In general terms: The SRB assay estimates cell density from bound dye.

The test system of the next series is SW-620^G12V. Put plainly: SRB assay. The format is cell-based. To be noted: Homo sapiens, 48 h. In short, it runs like this: as §1
Series [1] concerns HCT-116^G13D parental derived colonospheres. The series can be described thus: 3D colonospheres chemotherapy treatment. The format is cell-based, Human. To be noted: 5-FU 14.7 μM, PMBA 1.7 μM, after ten days of growth. In a few lines:
(§2)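 Colonospheres grown from single-cell suspensions at low density in serum-free DMEM/F12 with FGF (10 ng/mL), EGF (20 ng/mL) and B27. Medium was refreshed every 3–4 days, and spheres were passaged by syringe dissociation. After ten days of growth, parental- or CSC-derived colonospheres were exposed to 5-FU (14.7/78 μM) and/or test compound (1.7/2.2 μM). Response was judged by metabolically active cells and sphere dissociation, with phase-contrast imaging.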

Series [2] deals with HCT-116^G13D-CSCs derived colonospheres. The series can be described thus: 3D colonospheres chemotherapy treatment. The settings on record: 5-FU 14.7 μM, even with prolonged exposure. The format is cell-based, Human. In a few lines: as §2
Series [3] concerns SW-620^G12V-CSC derived colonospheres. Put plainly: 3D colonospheres chemotherapy treatment. The format is cell-based, Human. To be noted: 5-FU 78 μM, even with prolonged exposure. In short, it runs like this: as §2
The test system of the next series is ABCB1. Put plainly: qRT-PCR after chemotherapy treatment. The format is cell-based, Human. To be noted: HCT-116^G13D- and SW-620^G12V–CSCs, 48 h; printed '∼4 and 2-fold' for 'ABCB1 and ABCC1'. Background: Quantitative PCR measures a nucleic acid by following its amplification.
Another series deals with ABCC1. The series can be described thus: qRT-PCR after chemotherapy treatment. The format is cell-based, Human. To be noted: HCT-116^G13D- and SW-620^G12V–CSCs, 48 h; printed '∼4 and 2-fold' for 'ABCB1 and ABCC1'.
Series [4] deals with ALDH1A1, ALDH1A3 and ALDH3A1. Put plainly: qRT-PCR after chemotherapy treatment. The format is cell-based, Human. To be noted: HCT-116^G13D and SW-620^G12V, 48 h. In a few lines:
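Parental monolayers and 10-day colonospheres were treated 48 h with 5-FU (14.7/78 μM), test compound (1.7/2.2 μM) or both, with 0.2% DMSO (final) as control. RNA was extracted with Tri-reagent and DNase-treated, then reverse-transcribed. SYBR green qPCR ran 95 °C 2 min, then 40 cycles of 95 °C 5 s/60 °C 5 s, with a final 72 °C 5 min. Expression was normalised to GAPDH.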

The format of series [5] is in vivo, Balb/c mice. In a few lines: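 Male or unspecified Balb/c mice (20–22 g), fasted overnight, four groups of five. Single oral doses were given in 0.5% DMSO/10% Solutol/water at 10 mL/kg: test compound 20 mg/kg and 5-FU 40 mg/kg, alone or combined. Retro-orbital blood was taken at 0–10 h into EDTA by sparse sampling, two samples per group. Plasma (50 μL) was protein-precipitated with methanol, centrifuged, and the organic layer analysed.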

A further series has as its system advanced CRC. The settings on record: background statement, ref not given; cited from earlier work.
Setting [6] is: Balb/c, mouse, plasma, po, 40 mg.

Structures are written as SMILES.

As a reminder, the IC50 is the point on the concentration scale where inhibition reaches its midpoint. A lower IC50 goes with higher potency. A word on the AUC(0-inf): it is total exposure, with the tail of the curve extrapolated. A high value points to high exposure. One may read the AUC(0-t) as exposure summed from dosing to a finite time, without extrapolation to infinity. The low end stands for less exposure, the high end for more exposure. Broadly, the Cmax is the maximum level reached in the sampled fluid or tissue. A word on the half-life: it is the time needed for the level to fall by half in the phase considered. For `O=c1[nH]cc(F)c(=O)[nH]1` [5-FU, 5-Fluorouracil], the IC50 with HCT-116^G13D worked out at 14.8 µM; in the series on SW-620^G12V it was 78.3 µM. The “response of colonospheres to treatment” value was “sensitive” in series [1], “resistant” in [2] and “resistant” in [3]. Further, the “ABCB1 expression, fold down regulated” value in the series with ABCB1 is “did not alter the expression”. For the same compound, the “ABCC1 expression, fold down regulated” value with ABCC1 was “did not alter the expression”. The “ALDH1A1, ALDH1A3 and ALDH3A1 expression” value in series [4] is on record as “did not alter the expression”. The compound also came in with a Vd in series [5] (5-FU alone, oral 40 mg) of 56.32 L/kg. The AUC(0-inf) in series [5] (setting [6]) is 1140 ng·h/mL. Moreover, the AUC(0-t) in series [5] (setting [6]) worked out at 1110 ng·h/mL. The same compound came in with a Cmax in [5] (setting [6]) of 2450 ng/mL. Also, the half-life in [5] (setting [6]) was 1.1 h. In the series on advanced CRC, the curative accountability is on record as 10–15%.

(Values after publication PMC9014391 (Heliyon, 2022).)
